Test [1] has as its target Serine/threonine-protein kinase N1 (Homo sapiens) (UniProt Q16512). Kind of test: Inhibition of PRK1 at 10 uM.
The target in test [2] is Proto-oncogene tyrosine-protein kinase Src (Homo sapiens) (UniProt P12931). In words: Inhibition of SRC at 10 uM.
The target in test [3] is Insulin-like growth factor 1 receptor (Homo sapiens) (UniProt P08069). In words: Inhibition of IGF1R at 10 uM.
The target in test [4] is T1, NUAK family SNF1-like kinase 1 (Homo sapiens) (UniProt O60285).
T1 sequence (whole entry): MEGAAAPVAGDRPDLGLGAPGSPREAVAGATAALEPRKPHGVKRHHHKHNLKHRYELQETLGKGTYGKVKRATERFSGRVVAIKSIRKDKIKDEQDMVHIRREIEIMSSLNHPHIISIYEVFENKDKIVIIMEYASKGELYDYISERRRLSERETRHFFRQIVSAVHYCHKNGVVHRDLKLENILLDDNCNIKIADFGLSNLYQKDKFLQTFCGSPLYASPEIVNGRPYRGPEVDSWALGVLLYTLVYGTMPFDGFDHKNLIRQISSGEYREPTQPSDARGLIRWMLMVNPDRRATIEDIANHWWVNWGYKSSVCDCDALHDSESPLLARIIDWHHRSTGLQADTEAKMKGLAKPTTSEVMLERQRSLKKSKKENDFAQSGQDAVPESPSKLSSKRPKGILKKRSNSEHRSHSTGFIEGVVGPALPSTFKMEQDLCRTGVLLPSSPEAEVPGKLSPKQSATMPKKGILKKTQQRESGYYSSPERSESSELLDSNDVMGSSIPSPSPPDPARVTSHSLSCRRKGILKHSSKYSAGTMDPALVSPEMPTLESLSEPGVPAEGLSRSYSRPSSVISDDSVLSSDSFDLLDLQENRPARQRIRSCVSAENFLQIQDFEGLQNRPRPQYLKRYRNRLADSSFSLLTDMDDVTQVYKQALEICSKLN
Kind of test: Inhibition of ARK5 at 10 uM.

Test [5] has as its target Casein kinase II subunit alpha (Homo sapiens) (UniProt P68400). Kind of test: Inhibition of CK2alpha1 at 10 uM.
The target in test [6] is T2, Serine/threonine-protein kinase PLK4 (Homo sapiens) (UniProt O00444).
T2 sequence (whole entry): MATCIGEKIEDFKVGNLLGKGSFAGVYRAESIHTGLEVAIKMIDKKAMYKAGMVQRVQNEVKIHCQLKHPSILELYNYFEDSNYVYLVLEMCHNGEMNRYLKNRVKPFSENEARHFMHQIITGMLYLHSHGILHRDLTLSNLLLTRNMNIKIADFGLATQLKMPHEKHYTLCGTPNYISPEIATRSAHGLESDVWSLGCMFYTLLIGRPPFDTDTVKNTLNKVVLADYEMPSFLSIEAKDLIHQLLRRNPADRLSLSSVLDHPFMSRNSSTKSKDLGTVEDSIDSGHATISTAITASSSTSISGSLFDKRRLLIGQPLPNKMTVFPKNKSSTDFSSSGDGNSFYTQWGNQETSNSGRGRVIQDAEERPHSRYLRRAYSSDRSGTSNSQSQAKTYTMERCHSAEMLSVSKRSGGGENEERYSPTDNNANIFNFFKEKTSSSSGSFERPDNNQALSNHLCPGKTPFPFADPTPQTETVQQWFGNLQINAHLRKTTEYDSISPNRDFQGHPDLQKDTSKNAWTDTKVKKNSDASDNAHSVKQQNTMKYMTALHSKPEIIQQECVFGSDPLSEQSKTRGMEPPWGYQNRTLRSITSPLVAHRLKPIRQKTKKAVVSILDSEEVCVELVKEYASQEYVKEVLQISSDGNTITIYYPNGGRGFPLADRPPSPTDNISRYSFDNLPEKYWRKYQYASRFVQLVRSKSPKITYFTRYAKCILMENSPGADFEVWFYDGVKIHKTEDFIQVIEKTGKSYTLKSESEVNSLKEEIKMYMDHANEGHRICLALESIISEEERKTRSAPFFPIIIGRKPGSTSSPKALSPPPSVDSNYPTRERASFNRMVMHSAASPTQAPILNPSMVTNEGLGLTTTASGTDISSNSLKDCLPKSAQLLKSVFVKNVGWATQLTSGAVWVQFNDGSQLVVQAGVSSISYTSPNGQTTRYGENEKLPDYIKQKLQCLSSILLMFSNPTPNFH
Kind of test: Inhibition of SAK at 10 uM.

Test [7] addresses Hepatocyte growth factor receptor (Homo sapiens) (UniProt P08581). In words: Inhibition of MET at 10 uM.
The target in test [8] is Aurora kinase B (Homo sapiens) (UniProt Q96GD4). Kind of test: Inhibition of AuroraB at 10 uM.
Aurora kinase B (Homo sapiens), sequence (Q96GD4 whole entry): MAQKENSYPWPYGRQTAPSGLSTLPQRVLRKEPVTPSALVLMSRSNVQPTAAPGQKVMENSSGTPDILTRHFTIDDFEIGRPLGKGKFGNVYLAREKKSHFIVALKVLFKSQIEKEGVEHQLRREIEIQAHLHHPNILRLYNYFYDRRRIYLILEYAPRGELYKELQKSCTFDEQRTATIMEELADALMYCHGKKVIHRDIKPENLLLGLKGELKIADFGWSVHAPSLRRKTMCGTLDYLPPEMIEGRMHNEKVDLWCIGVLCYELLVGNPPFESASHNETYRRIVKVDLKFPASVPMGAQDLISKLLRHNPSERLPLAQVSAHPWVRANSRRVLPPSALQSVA
Test [9] addresses T3, Mitogen-activated protein kinase 14 (Homo sapiens, UniProt Q16539). In words: Inhibition of p38alpha-dependent TNFalpha production in human whole blood at 100 uM. In outline: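 Freshly drawn human whole blood, used diluted so that serum albumin and other plasma proteins are present; inhibition of TNF-α release from the blood's immune cells measured.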
The target in test [10] is RAC-alpha serine/threonine-protein kinase (Homo sapiens) (UniProt P31749). Kind of test: Inhibition of AKT1 at 10 uM.
RAC-alpha serine/threonine-protein kinase (Homo sapiens), sequence (P31749 whole entry): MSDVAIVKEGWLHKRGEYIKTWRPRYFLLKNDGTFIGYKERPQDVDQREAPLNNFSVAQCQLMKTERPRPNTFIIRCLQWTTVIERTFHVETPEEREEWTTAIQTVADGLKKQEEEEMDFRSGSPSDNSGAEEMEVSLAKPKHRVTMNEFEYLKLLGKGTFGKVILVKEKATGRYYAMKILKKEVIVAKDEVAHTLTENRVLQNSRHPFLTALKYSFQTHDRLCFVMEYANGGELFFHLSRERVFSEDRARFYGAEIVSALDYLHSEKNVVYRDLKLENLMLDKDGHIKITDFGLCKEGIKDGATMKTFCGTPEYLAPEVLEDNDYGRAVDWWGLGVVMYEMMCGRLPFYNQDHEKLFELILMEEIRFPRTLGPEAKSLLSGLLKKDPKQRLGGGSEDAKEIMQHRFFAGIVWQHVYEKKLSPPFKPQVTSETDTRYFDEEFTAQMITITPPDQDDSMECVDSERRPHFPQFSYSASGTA
The target of test [11] is BDNF/NT-3 growth factors receptor (Homo sapiens) (UniProt Q16620). In words: Inhibition of TRKB at 10 uM.
BDNF/NT-3 growth factors receptor (Homo sapiens), sequence (Q16620 32-822 limits assumed): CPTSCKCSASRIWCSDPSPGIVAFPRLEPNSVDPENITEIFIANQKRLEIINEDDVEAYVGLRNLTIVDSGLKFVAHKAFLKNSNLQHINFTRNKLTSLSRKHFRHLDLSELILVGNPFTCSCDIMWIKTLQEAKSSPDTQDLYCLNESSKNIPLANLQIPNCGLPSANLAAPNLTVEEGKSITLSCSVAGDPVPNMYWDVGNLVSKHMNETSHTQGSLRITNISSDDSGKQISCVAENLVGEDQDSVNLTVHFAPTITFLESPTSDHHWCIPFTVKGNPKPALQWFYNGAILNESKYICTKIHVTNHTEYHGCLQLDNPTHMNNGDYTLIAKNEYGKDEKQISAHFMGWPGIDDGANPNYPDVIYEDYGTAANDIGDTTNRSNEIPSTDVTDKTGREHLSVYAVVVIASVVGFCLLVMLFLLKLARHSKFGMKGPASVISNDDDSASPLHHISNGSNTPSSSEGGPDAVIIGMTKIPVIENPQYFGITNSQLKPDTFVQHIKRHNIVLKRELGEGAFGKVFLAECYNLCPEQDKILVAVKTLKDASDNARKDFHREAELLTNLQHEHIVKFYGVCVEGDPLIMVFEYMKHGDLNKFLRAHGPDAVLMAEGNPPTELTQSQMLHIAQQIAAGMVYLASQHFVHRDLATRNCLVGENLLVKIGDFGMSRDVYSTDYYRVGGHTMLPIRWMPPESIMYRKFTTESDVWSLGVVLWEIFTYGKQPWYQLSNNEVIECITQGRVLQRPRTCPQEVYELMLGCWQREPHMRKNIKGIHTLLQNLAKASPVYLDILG
Test [12] deals with Insulin receptor (Homo sapiens) (UniProt P06213). Kind of test: Inhibition of INSR at 10 uM.
For test [13], the target named is T3, Mitogen-activated protein kinase 14. Kind of test: Inhibition of p38alpha by immunosorbent based kinase assay.
Test [14] has as its target Serine/threonine-protein kinase PLK1 (Homo sapiens) (UniProt P53350). Kind of test: Inhibition of PLK1 at 10 uM.
Test [15] addresses Focal adhesion kinase 1 (Homo sapiens) (UniProt Q05397). Kind of test: Inhibition of FAK at 10 uM.
The target of test [16] is Vascular endothelial growth factor receptor 2 (Homo sapiens) (UniProt P35968). In words: Inhibition of VEGFR2 at 10 uM.
Vascular endothelial growth factor receptor 2 (Homo sapiens), sequence (P35968 whole entry): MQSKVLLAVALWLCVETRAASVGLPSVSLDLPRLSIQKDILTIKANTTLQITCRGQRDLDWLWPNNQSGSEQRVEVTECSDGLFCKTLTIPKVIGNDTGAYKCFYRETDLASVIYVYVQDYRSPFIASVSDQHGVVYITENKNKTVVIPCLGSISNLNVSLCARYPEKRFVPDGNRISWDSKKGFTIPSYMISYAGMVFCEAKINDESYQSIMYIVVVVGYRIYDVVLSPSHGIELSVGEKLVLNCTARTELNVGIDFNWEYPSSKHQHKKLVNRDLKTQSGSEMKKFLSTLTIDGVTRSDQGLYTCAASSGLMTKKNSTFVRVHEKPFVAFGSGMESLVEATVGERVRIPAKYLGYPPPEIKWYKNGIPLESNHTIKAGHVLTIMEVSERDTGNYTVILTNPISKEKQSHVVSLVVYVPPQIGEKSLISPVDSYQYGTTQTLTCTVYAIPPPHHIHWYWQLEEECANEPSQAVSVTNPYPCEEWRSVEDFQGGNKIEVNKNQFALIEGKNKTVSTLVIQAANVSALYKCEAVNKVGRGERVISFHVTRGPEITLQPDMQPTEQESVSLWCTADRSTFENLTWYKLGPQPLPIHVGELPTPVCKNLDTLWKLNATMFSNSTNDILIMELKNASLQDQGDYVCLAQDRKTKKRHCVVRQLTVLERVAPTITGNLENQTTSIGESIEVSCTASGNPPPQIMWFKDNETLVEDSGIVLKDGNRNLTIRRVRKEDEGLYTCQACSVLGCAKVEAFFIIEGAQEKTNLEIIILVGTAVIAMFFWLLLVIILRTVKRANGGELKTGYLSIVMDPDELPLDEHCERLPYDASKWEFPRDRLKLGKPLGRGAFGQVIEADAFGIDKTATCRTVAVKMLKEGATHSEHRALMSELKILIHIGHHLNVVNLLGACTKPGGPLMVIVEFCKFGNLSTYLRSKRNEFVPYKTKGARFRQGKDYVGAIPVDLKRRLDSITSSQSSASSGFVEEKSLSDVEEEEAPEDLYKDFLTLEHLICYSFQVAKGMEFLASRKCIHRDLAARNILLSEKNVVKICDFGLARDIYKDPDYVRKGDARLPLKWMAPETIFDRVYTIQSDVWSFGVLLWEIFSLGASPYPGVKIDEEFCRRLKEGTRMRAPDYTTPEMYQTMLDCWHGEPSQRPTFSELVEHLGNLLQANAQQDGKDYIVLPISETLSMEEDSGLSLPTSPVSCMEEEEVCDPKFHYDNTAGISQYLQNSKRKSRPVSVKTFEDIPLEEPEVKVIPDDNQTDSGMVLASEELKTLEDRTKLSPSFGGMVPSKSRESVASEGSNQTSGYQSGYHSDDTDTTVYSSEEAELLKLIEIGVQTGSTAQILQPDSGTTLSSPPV
For test [17], the target named is Tyrosine-protein kinase receptor UFO (Homo sapiens) (UniProt P30530). Kind of test: Inhibition of AXL at 10 uM.
Test [18] relates to Serine/threonine-protein kinase B-raf (Homo sapiens), P15056 [V600E]. In words: Inhibition of BRAF V600E mutant at 10 uM.
Test [19] deals with T3, Mitogen-activated protein kinase 14. In words: Inhibition of p38alpha at 10 uM by immunosorbent based kinase assay.

Active and inactive are the calls of the source. The rule behind the calls is not given here.

As a reminder, the inhibition is the drop in the measured response relative to a control, in per cent. By IC50 is commonly meant the concentration that inhibits the measured activity by half. Higher therefore signals a need for much substance.

T3 sequence (Q16539 whole entry): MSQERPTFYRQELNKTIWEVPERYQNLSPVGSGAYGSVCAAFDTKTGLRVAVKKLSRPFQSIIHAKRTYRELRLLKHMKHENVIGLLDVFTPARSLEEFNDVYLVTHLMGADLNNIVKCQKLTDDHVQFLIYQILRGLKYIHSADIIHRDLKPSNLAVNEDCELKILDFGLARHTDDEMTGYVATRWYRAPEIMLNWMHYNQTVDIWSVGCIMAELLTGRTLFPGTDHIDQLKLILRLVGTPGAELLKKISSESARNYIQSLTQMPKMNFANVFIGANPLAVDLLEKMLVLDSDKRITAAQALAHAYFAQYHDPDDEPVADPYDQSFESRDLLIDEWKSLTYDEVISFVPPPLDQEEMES
Proto-oncogene tyrosine-protein kinase Src (Homo sapiens), sequence (P12931 2-536 limits assumed): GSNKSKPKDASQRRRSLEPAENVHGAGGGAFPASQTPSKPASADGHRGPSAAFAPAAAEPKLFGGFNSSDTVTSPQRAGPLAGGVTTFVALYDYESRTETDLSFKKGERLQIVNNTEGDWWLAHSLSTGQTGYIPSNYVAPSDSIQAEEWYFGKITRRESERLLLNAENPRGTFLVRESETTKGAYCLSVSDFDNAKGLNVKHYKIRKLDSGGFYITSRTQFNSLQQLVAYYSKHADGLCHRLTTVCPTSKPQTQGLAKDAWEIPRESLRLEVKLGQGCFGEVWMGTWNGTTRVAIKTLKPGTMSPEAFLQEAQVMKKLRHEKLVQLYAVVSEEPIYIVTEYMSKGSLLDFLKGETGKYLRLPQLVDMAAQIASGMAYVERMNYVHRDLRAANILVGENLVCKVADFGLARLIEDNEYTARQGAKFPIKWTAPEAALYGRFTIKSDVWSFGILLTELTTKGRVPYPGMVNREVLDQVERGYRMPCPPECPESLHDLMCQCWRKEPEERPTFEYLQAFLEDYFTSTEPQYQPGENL
Serine/threonine-protein kinase N1 (Homo sapiens), sequence (Q16512 2-942 limits assumed): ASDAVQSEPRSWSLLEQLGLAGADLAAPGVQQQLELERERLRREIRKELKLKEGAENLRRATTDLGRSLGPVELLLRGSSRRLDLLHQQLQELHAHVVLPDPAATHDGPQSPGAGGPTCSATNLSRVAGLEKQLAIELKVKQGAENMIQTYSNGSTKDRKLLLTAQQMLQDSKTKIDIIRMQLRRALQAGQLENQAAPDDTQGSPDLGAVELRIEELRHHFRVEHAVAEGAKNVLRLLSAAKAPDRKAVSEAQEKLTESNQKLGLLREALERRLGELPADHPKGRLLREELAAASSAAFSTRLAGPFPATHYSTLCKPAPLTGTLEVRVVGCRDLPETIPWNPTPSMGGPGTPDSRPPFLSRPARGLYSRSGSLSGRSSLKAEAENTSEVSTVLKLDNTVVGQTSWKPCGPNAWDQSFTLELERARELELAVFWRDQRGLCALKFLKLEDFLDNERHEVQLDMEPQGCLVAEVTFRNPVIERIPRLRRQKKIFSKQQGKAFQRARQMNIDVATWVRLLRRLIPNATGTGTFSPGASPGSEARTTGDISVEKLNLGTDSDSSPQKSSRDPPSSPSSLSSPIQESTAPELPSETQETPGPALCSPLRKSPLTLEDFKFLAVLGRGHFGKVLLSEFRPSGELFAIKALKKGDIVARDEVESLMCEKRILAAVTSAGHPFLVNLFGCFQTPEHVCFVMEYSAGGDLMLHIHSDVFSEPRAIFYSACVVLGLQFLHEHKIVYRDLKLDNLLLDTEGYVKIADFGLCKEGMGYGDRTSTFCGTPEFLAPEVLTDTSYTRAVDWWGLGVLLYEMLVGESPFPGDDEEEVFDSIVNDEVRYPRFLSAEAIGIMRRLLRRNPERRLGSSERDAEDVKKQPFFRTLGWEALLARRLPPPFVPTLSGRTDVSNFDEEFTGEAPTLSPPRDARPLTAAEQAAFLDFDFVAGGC

Turning to `CC1(C)OC[C@H](COc2cccc3c2CCc2cc(Nc4ccc(F)cc4F)ccc2C3=O)O1`, the inhibition result in test [1], in test [2], in test [3], in [4], in test [5] and in test [6] was “inactive” in each case. In addition, the inhibition result in test [7], in [8], in test [10], in test [11], in test [12] and in test [14] was “inactive” in each case. Moreover, the inhibition result in test [15], in test [16], in test [17] and in [18] was “inactive” throughout. Besides, the inhibition in test [9] was 40%. In addition, the IC50 in test [13] turned out to be 440 nM.
Take `COc1ccc2ccc3cc(Nc4ccc(F)cc4F)ccc3c(=O)c2c1`: the inhibition entry in test [1], in test [2], in [3], in test [4], in [5] and in [6] was “inactive” in each case. Further, the inhibition entry in [7], in [8], in test [10], in test [11], in [12] and in [14] was “inactive” each time. Further, the inhibition result in test [15], in test [16], in [17] and in [18] was “inactive” in each case. For the same compound, the inhibition in test [19] turned out to be 21%.

Values taken from ChEMBL document CHEMBL2150974 (J Med Chem, 2012).
